Test results from ChEMBL document CHEMBL1149289, “Synthesis and antibacterial activity of new poly-S-lysine-porphyrin conjugates” (J Med Chem, 2004).

Legend:
Type in all cases: ADME, organism-based
Details in all cases: in vivo
Staphylococcus aureus [1] = assay: Drug uptake per mg of protein in methicillin-resistant Staphylococcus aureus 110 at 0.1 uM after 10 mins
Summary of the method: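 Bacterial suspensions (10^8 to 10^9 cells/mL in PBS) were incubated with porphyrin for 10 min in the dark at room temperature, then centrifuged. The pellet was digested in 2% aqueous SDS. Porphyrin was quantified by spectrofluorimetry and cell protein by modified Lowry assay (BSA standard). Uptake is given as nmol per mg cell protein.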

Staphylococcus aureus [2] = assay: Drug uptake per mg of protein in Staphylococcus aureus ATCC 25923 at 0.1 uM after 10 mins
Summary of the method: (§1)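 Washed stationary-phase bacteria in PBS (10^8 to 10^9 cells/mL; OD650 ca. 0.7) incubated 10 min in the dark at room temperature with photosensitizer. Cells were then centrifuged, supernatant removed, and pellet digested in 2% aqueous SDS. Porphyrin measured by spectrofluorimetry, cell protein by modified Lowry with BSA standard; uptake expressed as nmol photosensitizer per mg cell protein.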

Escherichia coli = assay: Drug uptake per mg of protein in Escherichia coli O4 at 0.1 uM after 10 mins; summary of the method: as §1

Question: Which results are given for `O=C(O)c1ccc(-c2c3nc(c(-c4ccncc4)c4ccc([nH]4)c(-c4ccncc4)c4nc(c(-c5ccncc5)c5ccc2[nH]5)C=C4)C=C3)cc1` [PORPHIRIN]?
Answer: Drug uptake (Staphylococcus aureus [1]): 1.5 nmol/mg; Drug uptake (Staphylococcus aureus [2]): 1.54 nmol/mg; Drug uptake (Escherichia coli): 1.2 nmol/mg
